In ChEMBL document CHEMBL4610004, “Lipidated α/Sulfono-α-AA heterogeneous peptides as antimicrobial agents for MRSA” (Bioorg Med Chem, 2020):
≈ marks a conversion by molar mass, not a printed value. Calls of active or inactive are those of the source. No cut-off for these calls is given here.

How the values were obtained:
Staphylococcus aureus [1] = experiment: Antibacterial activity against methicillin-resistant Staphylococcus aureus ATCC 33591 assessed as reduction in bacterial growth incubated for 18 hrs by broth microdilution method; conditions: ATCC 33591, 18 h
Staphylococcus aureus [2] = experiment: Induction of cell membrane disruption in methicillin-resistant Staphylococcus aureus ATCC 33591 assessed as increase in depolarization measured for 30 mins by DiSC3 dye based fluorescence assay; format: organism-based
In short: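 Mid-log cells are washed in 5 mM HEPES then 5 mM glucose. They are resuspended (10⁸ CFU/mL) in HEPES/glucose/KCl 1:1:1 with 2 µM DiSC3. Fluorescence (ex 622, em 670 nm) is monitored 30 min at room temperature until minimal. Peptide is then added and the fluorescence rise followed as depolarization. Three trials, each in duplicate.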

[3] = Hemolytic activity in human RBC assessed as hemoglobin release incubated for 1 hr; format: ADME, cell-based, Erythrocyte; conditions: red blood cells (erythrocytes)
In short: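 Human red blood cells washed in PBS, pelleted at 1000g for 10 min, resuspended at 5% v/v. Compound serially diluted two-fold (50 µL) and mixed with 50 µL of the RBC suspension. Incubated 1 h at 37 °C, centrifuged 10 min at 3500 rpm, supernatant diluted with PBS, hemoglobin read at 540 nm. PBS defines 0% and 0.1% Triton X-100 defines 100% hemolysis. HC50 reported.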

[4] = Selectivity index, ratio of HC50 for human RBC to MIC for methicillin-resistant Staphylococcus aureus ATCC 33591; format: toxicity; conditions: red blood cells (erythrocytes)
In short: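 Selectivity = HC50 / MIC. For HC50, PBS-washed human RBCs (spun 1000g, 10 min) are diluted to 5% v/v and mixed 1:1 with twofold peptide dilutions. After 1 h at 37 °C, plates are spun and the diluted supernatant is read at 540 nm. PBS sets 0% and 0.1% Triton X-100 sets 100% hemolysis. MIC is by OD600 broth microdilution, 18 h, 37 °C.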

Staphylococcus aureus [5] = experiment: Induction of cell membrane disruption in methicillin-resistant Staphylococcus aureus ATCC 33591 assessed as increase in PI-positive cells at 5 ug/ml incubated for 2 hrs by DAPI and PI dye based fluorescence microscopy; format: organism-based
In short: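 Mid-log MRSA is incubated at 37 °C with peptide (5 µg/mL); the methods give 4 h and the legend gives 2 h. Cells are pelleted (3000g, 15 min) and PBS-washed. They are stained with DAPI (10 µg/mL, 0 °C, 15 min, dark), washed, then stained with PI (5 µg/mL). Untreated cells serve as controls. Imaged by optical microscopy at 100×.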

Staphylococcus aureus [6] = experiment: Bactericidal activity against methicillin-resistant Staphylococcus aureus ATCC 33591 assessed as reduction in bacterial colonies formation at 12.5 ug/ml incubated for 120 min followed by dilution of the suspension and further incubation for 20 hrs on agar plate by time kill assay; format: functional, organism-based
In short: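 Bacteria are exposed to a range of peptide concentrations and sampled at 0, 10, 20, 30, 60 and 120 min. At each time point 100 µL of suspension is taken, diluted, and plated on agar for 20 h at 37 °C. Colonies are counted and expressed as log CFU/mL versus time. Done in triplicate.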

Row | Structure (SMILES) | MIC (Staphylococcus aureus [1]) [µg/mL] | also measured
1 | CCCCCCCCCCCCCCCC(=O)N[C@@H](CCCCN)C(=O)NCCN([C@@H](C)C(N)=O)S(=O)(=O)c1ccccc1 | 5 (≈ 7.84 µM) | 
2 | CCCCCCCCCCCCCCCC(=O)N[C@@H](CCCCN)C(=O)NCCN([C@@H](C)C(=O)NCCN([C@@H](C)C(=O)NCCN([C@@H](C)C(N)=O)S(=O)(=O)c1ccccc1)S(=O)(=O)c1ccccc1)S(=O)(=O)c1ccccc1 | 10 (≈ 8.72 µM) | 
3 | CCCCCCCCCCCCCCCC(=O)N[C@@H](CCCCN)C(=O)NCCN([C@@H](C)C(=O)NCCN([C@@H](C)C(N)=O)S(=O)(=O)c1ccccc1)S(=O)(=O)c1ccccc1 | 2 (≈ 2.24 µM) | 
4 | CCCCCCCCCCCCCCCC(=O)N[C@@H](CCCCN)C(=O)NCCN([C@@H](C)C(N)=O)S(=O)(=O)c1ccc(Br)cc1 | 2 (≈ 2.79 µM) | 
5 | CCCCCCCCCCCCCC(=O)N[C@@H](CCCCN)C(=O)NCCN([C@@H](C)C(N)=O)S(=O)(=O)c1ccc(Cl)cc1 | 5 (≈ 7.76 µM) | 
6 | CCCCCCCCCC(=O)N[C@@H](CCCCN)C(=O)NCCN([C@@H](C)C(N)=O)S(=O)(=O)c1ccc(Cl)cc1 | > 25 | 
7 | CCCCCCCCCCCCCCCC(=O)N[C@@H](CCCCN)C(=O)NCCN([C@@H](C)C(=O)NCCN([C@@H](C)C(=O)NCCN([C@@H](C)C(N)=O)S(=O)(=O)c1ccc(Cl)cc1)S(=O)(=O)c1ccc(Cl)cc1)S(=O)(=O)c1ccc(Cl)cc1 | > 25 | 
8 | CCCCCCCCCCCCCCCC(=O)N[C@@H](CCCCN)C(=O)NCCN([C@@H](C)C(=O)NCCN([C@@H](C)C(=O)NCCN([C@@H](C)C(N)=O)S(=O)(=O)c1ccc(Br)cc1)S(=O)(=O)c1ccc(Br)cc1)S(=O)(=O)c1ccc(Br)cc1 | > 25 | 
9 | CCCCCCCCCCCCCCCC(=O)N[C@@H](CCCCN)C(=O)NCCN([C@@H](C)C(=O)NCCN([C@@H](C)C(N)=O)S(=O)(=O)c1ccc(Cl)cc1)S(=O)(=O)c1ccc(Cl)cc1 | 10 (≈ 10.4 µM) | 
10 | CCCCCCCC(=O)N[C@@H](CCCCN)C(=O)NCCN([C@@H](C)C(N)=O)S(=O)(=O)c1ccc(Cl)cc1 | > 25 | 
11 | CCCCCCCCCCCCCCCC(=O)N[C@@H](CCCCN)C(=O)NCCN([C@@H](C)C(=O)NCCN([C@@H](C)C(N)=O)S(=O)(=O)c1ccc(Br)cc1)S(=O)(=O)c1ccc(Br)cc1 | 5 (≈ 4.76 µM) | 
12 | CCCCCCCCCCCCCCCC(=O)N[C@@H](CCCCN)C(=O)NCCN([C@@H](C)C(N)=O)S(=O)(=O)c1ccc(Cl)cc1 | 1 (≈ 1.49 µM) | Activity (Staphylococcus aureus [2]): Active; HC50 at 1 h [3]: 62.5 µg/mL; selectivity ratio [4]: 62.5; Activity (Staphylococcus aureus [5]): Active; Activity (Staphylococcus aureus [6]): Active
13 | CCCCCCCCCCCC(=O)N[C@@H](CCCCN)C(=O)NCCN([C@@H](C)C(N)=O)S(=O)(=O)c1ccc(Cl)cc1 | 5 (≈ 8.11 µM) | 
